{"source": "ChEMBL document CHEMBL3085721", "about": "“Nonhydrolyzable ATP analogues as selective inhibitors of human NPP1: a combined computational/experimental study” (J Med Chem, 2013)", "key": {"[1]": {"target": "T1, Ectonucleotide pyrophosphatase/phosphodiesterase family member 1 (Homo sapiens) (UniProt P22413)", "T1 sequence (whole entry)": "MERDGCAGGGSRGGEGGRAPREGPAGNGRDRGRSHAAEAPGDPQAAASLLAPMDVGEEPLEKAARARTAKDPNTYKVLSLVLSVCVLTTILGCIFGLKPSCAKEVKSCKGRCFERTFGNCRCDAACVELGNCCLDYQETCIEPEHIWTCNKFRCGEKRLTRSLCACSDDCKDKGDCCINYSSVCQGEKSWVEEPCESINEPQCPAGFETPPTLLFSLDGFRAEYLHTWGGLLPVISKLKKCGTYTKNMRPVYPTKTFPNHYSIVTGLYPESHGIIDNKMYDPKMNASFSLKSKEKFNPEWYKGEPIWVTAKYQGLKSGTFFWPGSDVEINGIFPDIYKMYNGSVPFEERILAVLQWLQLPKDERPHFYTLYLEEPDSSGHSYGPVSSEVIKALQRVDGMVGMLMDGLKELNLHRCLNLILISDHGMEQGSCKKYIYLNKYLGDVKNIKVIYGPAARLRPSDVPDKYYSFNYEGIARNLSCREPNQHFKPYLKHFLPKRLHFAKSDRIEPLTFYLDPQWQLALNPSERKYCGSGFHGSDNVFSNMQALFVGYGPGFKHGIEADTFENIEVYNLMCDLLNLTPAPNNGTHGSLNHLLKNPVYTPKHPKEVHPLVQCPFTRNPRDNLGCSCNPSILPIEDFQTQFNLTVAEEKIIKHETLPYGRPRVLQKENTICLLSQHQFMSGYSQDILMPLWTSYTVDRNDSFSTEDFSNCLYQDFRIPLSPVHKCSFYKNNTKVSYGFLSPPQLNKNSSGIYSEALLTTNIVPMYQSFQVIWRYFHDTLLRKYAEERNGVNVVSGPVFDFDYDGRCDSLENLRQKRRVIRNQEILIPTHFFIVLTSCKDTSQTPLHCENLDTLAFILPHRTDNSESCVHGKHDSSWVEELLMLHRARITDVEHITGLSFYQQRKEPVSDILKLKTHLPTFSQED", "assay": "Inhibition of NPP1 in human HTB-85 cells assessed as production of p-nitrophenol using pnp-TMP at 100 uM measured after 20 mins by spectrophotometry", "format": "cell-based", "in_short": "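Intact osteocarcinoma HTB85 (SaOS-2) cells in 24-well plates, 0.5 mL incubation mixture, analogue and pnp-TMP each at 100 μM. After 20 min an aliquot was read for p-nitrophenol at 410 nm. Substrate alone set as 100%. Mean ± SD of three experiments in triplicate.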"}, "[2]": {"target": "T2, Ectonucleoside triphosphate diphosphohydrolase 3 (Homo sapiens) (UniProt O75355)", "T2 sequence (whole entry)": "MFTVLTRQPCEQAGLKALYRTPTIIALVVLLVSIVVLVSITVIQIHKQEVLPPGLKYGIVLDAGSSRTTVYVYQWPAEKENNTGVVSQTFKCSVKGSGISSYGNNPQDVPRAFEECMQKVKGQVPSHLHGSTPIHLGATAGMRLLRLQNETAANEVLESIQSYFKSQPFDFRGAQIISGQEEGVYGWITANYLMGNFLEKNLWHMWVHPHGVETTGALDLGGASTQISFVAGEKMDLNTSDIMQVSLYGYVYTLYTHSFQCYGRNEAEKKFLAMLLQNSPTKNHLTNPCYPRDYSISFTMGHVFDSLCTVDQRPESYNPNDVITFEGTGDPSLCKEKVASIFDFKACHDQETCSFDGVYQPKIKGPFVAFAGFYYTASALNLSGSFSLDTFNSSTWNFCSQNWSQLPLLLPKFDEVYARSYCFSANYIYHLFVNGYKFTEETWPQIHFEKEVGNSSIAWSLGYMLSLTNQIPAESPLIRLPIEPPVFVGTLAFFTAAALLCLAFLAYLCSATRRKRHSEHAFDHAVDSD", "assay": "Inhibition of human NTPDase3 assessed as amount of inorganic phosphate released using ATP as the substrate preincubated at 100 uM for 3 mins before substrate addition after 15 mins by malachite green reagent method", "in_short": "(§1)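 Crude extracts of COS-7 cells transiently transfected with human NTPDase1, -2, -3 or -8, preincubated 3 min at 37 °C in Tris-Ringer medium pH 7.4 with analogue (final 100 μM). Started with 100 μM ATP, stopped after 15 min with malachite green; released Pi read at 630 nm. ATP alone set as 100%. Mean ± SD of 3−6 experiments in triplicate.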"}, "[3]": {"target": "T3, Ectonucleoside triphosphate diphosphohydrolase 2 (Homo sapiens) (UniProt Q9Y5L3)", "T3 sequence (whole entry)": "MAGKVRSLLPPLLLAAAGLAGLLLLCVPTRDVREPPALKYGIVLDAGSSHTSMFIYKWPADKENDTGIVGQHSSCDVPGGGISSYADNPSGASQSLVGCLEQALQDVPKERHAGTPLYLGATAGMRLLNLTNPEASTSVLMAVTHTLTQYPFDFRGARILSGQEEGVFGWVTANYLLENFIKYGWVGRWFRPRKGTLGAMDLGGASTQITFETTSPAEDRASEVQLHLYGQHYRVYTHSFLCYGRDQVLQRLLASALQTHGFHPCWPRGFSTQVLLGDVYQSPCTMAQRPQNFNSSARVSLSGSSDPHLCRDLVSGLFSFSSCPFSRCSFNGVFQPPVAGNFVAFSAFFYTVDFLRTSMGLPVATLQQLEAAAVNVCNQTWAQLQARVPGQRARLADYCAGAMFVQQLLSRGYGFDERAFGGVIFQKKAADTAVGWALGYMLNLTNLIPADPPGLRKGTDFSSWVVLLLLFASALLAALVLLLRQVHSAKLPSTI", "assay": "Inhibition of human NTPDase2 assessed as amount of inorganic phosphate released using ATP as the substrate preincubated at 100 uM for 3 mins before substrate addition after 15 mins by malachite green reagent method", "in_short": "as §1"}, "[4]": {"target": "T1, Ectonucleotide pyrophosphatase/phosphodiesterase family member 1 (Homo sapiens)", "assay": "Inhibition of human NPP1 expressed in COS7 cells assessed as production of p-nitrophenol using pnp-TMP as the substrate preincubated at 100 uM for 3 mins before substrate addition measured after 15 mins […]", "format": "cell-based", "details": "COS-7", "in_short": "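Crude extracts of COS-7 cells transiently transfected with human NPP1 or NPP3, preincubated 3 min at 37 °C in 1 mM CaCl2, 140 mM NaCl, 5 mM KCl, 50 mM Tris pH 8.5 with analogue at 100 μM. Reaction started with 100 μM pnp-TMP; p-nitrophenol at 410 nm after 15 min. Activity without analogue set as 100%. Mean ± SD of 3−6 experiments in triplicate.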"}}, "data": [{"molecule": "B[P@](=O)(OC[C@H]1O[C@@H](n2cnc3c(N)ncnc32)[C@H](O)[C@@H]1O)OP(=O)(O)CP(=O)(O)O", "values": [{"measurement": "inhibition", "setting": "[1]", "value": 41, "unit": "%"}, {"measurement": "inhibition", "setting": "[2]", "value": "< 18", "unit": "%"}, {"measurement": "inhibition", "setting": "[3]", "value": "< 18", "unit": "%"}, {"measurement": "inhibition", "setting": "[4]", "value": 80, "unit": "%"}]}, {"molecule": "B[P@@](=O)(OC[C@H]1O[C@@H](n2cnc3c(N)nc(SC)nc32)[C@H](O)[C@@H]1O)OP(=O)(O)C(F)(F)P(=O)(O)O", "values": [{"measurement": "inhibition", "setting": "[3]", "value": 50, "unit": "%"}, {"measurement": "inhibition", "setting": "[4]", "value": 90, "unit": "%"}]}, {"molecule": "CSc1nc(N)c2ncn([C@@H]3O[C@H](COP(=O)(O)C(F)(F)P(=O)(O)O)[C@@H](O)[C@H]3O)c2n1", "values": [{"measurement": "inhibition", "setting": "[1]", "value": 41, "unit": "%"}, {"measurement": "inhibition", "setting": "[2]", "value": "< 18", "unit": "%"}, {"measurement": "inhibition", "setting": "[3]", "value": "< 18", "unit": "%"}, {"measurement": "inhibition", "setting": "[4]", "value": 90, "unit": "%"}]}, {"molecule": "B[P@@](=O)(OC[C@H]1O[C@@H](n2cnc3c(N)ncnc32)[C@H](O)[C@@H]1O)OP(=O)(O)CP(=O)(O)O", "values": [{"measurement": "inhibition", "setting": "[1]", "value": 90, "unit": "%"}, {"measurement": "inhibition", "setting": "[2]", "value": "< 18", "unit": "%"}, {"measurement": "inhibition", "setting": "[3]", "value": "< 18", "unit": "%"}, {"measurement": "inhibition", "setting": "[4]", "value": 90, "unit": "%"}]}, {"molecule": "B[P@](=O)(OC[C@H]1O[C@@H](n2cnc3c(N)nc(SC)nc32)[C@H](O)[C@@H]1O)OP(=O)(O)CP(=O)(O)O", "values": [{"measurement": "inhibition", "setting": "[1]", "value": 90, "unit": "%"}, {"measurement": "inhibition", "setting": "[2]", "value": "< 18", "unit": "%"}, {"measurement": "inhibition", "setting": "[3]", "value": "< 18", "unit": "%"}, {"measurement": "inhibition", "setting": "[4]", "value": 80, "unit": "%"}]}]}
